The source of these data is ChEMBL document CHEMBL4376862, “Synthesis and evaluation of novel chlorophyll a derivatives as potent photosensitizers for photodynamic therapy” (Eur J Med Chem, 2020).

The subject of data set [1] is Mus musculus. Put plainly: Phototoxicity in ICR mouse assessed as change in auricles 0.45 mg/kg, iv in presence of 10 mW/cm2 light irradiation for 10 mins upto 7 days measured after 1day of light irradiation by H and E staining based microscopic analysis. The format is organism-based. The conditions noted are these: in vivo.
The test system of data set [2] is Mus musculus. Put plainly: Phototoxicity in ICR mouse assessed as ear weight at 0.45 mg/kg, iv followed by 10 mW/cm2 light irradiation for 10 mins at 3 days after drug challenge measured after 1 day of light irradiation (reference value: 12.8 +/- 1.5 mg). The format is organism-based. As to conditions: in vivo.
The test system of data set [3] is A549. Put plainly: Photodynamic antitumor activity against human A549 cells xenografted in BALB/c nude mouse assessed as vascular rupture at 0.3 mg/kg, iv incubated for 24 hrs followed by laser light irradiation at 120 J/cm2 measured 24 hrs post light irradiation by H and E staining based histopathological analysis. The format is functional, organism-based. Put shortly: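 Tumors from PDT-treated A549 xenograft mice (0.3 mg/kg i.v., 650 nm laser 120 J/cm2 at 24 h) excised, fixed in 4% formaldehyde in PBS, paraffin-embedded, sectioned, H&E stained.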

A short description of data set [4]: Dark toxicity in human A549 cells assessed as reduction in cell viability incubated under dark for 24 hrs measured after 48 hrs by MTT assay. The format is cell-based. The conditions noted are these: read-out: TC50. Put shortly:
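A549 cells seeded at 5×10^4 cells/100 µL per well for 24 h, treated in the dark with […] (so in the source) for 24 h; MTT added 4 h, absorbance 570 nm, 48 h later; viability as OD treated/OD control; triplicate, mean ± SD.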

The test system of data set [5] is A549. Put plainly: Phototoxicity against human A549 cells assessed as reduction in cell proliferation irradiated with 1 J/cm2 of 650 nanometer laser light preincubated for 24 hrs measured after 48 hrs by MTT assay. The format is functional, cell-based. The conditions noted are these: A549, light or radiation study. The gist of the method: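 A549 cells seeded 5×10^4 cells/100 µL per well, given […] for 24 h, then 650 nm semiconductor laser at 1 J/cm2 (25 mW/cm2, 40 s); MTT 4 h, absorbance 570 nm; viability vs control; triplicate, mean ± SD.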

Data set [6] relates to A549. Put plainly: Phototoxicity in human A549 cells assessed as reduction in cell viability in presence of irradiation with laser light at 1 J/cm2 by fluorescence microscopic method relative to control. The format is functional. The gist of the method: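 A549 cells were grown in F-12K with 10% FBS at 37 °C in 5% CO2. Cells were treated with photosensitizer and exposed to 650 nm laser at 0 or 1 J/cm2, with a laser-alone group. Viable cells were then stained with calcein (green) and nuclei with DAPI (blue), and imaged by fluorescence microscopy.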

The test system of data set [7] is A549. Put plainly: Induction of apoptosis in human A549 cells assessed as late apoptotic cell in presence of 1J/cm2 light irradiation measured after 4 hrs by annexin V-FITC and propidium iodide staining based flow cytometric analysis (reference value: 0.05%). In kind it is functional. Put shortly: (§1)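 After PDT at 1 J/cm2, A549 cells collected 4 h later, stained with annexin V-FITC and propidium iodide per kit instructions; flow cytometry with at least 10,000 events per sample.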
On the technique in general: In flow cytometry, cells or beads pass a laser one at a time.

In data set [8] the test system is A549. Put plainly: Induction of apoptosis in human A549 cells assessed as necrotic cell in presence of 1J/cm2 light irradiation measured after 4 hrs by annexin V-FITC and propidium iodide staining based flow cytometric analysis (reference value: 0.00%). In kind it is functional. Put shortly: as §1
Data set [9] can be described thus: Induction of apoptosis in human A549 cells assessed as viable cells incubated for 4 hrs under dark condition by annexin V-FITC and propidium iodide staining based flow cytometric analysis (reference value: 99.88%). In kind it is cell-based. As to conditions: read-out: Activity.
In data set [10] the test system is A549. In words: Induction of apoptosis in human A549 cells assessed as necrosis incubated for 4 hrs under dark condition by annexin V-FITC and propidium iodide staining based flow cytometric analysis (reference value: 0.00%). The conditions noted are these: a549, 4 h. The format is cell-based.
Data set [11] deals with A549. In words: Induction of apoptosis in human A549 cells assessed as caspase-3 activity using Ac-DEVD-pNA as substrate in presence of laser light irradiation measured upto 12 hrs. The format is functional, cell-based.
The test system of data set [12] is A549. Put plainly: Photodynamic antitumor activity against human A549 cells xenografted in BALB/c nude mouse assessed as survival time at 0.3 mg/kg, iv incubated for 24 hrs followed by laser light irradiation at 120 J/cm2 measured up to 70 days. The format is functional, organism-based. Put shortly: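 Nude mice bearing A549 xenografts, 0.3 mg/kg drug i.v. then 650 nm laser 120 J/cm2 at 180 mW/cm2 after 24 h; survival shown as Kaplan-Meier with log-rank test, n = 5.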
A general note: A xenograft is tissue or cells of one species grown in another, often human tumour cells in immunodeficient mice.

Data set [13] can be described thus: Drug uptake in BALB/c nude mouse xenografted with A549 cells assessed as drug level in tumor tissue at 0.3 mg/kg, iv measured upto 24 hrs by fluorescence assay. In kind it is ADME, organism-based, Neoplasm. The conditions noted are these: in vivo. Put shortly: (§2)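 A549 tumor-bearing mice dosed via tail vein (1 mg/kg in methods; 0.3 mg/kg in text) at tumors ~150–170 mm3, n = 3; whole-body imaging 0–24 h; at 6 and 12 h mice killed, heart, liver, spleen, lung, kidney, brain, tumor imaged ex vivo, excitation 420 nm, emission 650 nm.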

Data set [14] can be described thus: Drug uptake in BALB/c nude mouse xenografted with A549 cells assessed as drug level in kidney at 0.3 mg/kg, iv measured at 12 hrs by fluorescence assay. The format is ADME, organism-based. As to conditions: in vivo. Put shortly:
as §2

The nature of data set [15]: Drug uptake in BALB/c nude mouse xenografted with A549 cells assessed as drug level in tumor tissue at 0.3 mg/kg, iv measured at 12 hrs by fluorescence assay. The conditions noted are these: in vivo. The format is ADME, organism-based, Neoplasm. The gist of the method:
as §2

Data set [16] concerns Mus musculus. Put plainly: Phototoxicity in ICR mouse assessed as change in skin of the backs 0.45 mg/kg, iv in presence of 10 mW/cm2 light irradiation for 10 mins upto 7 days measured after 1 day of light irradiation by H and E staining based microscopic analysis. The conditions noted are these: in vivo. The format is organism-based.
The test system of data set [17] is Cavia porcellus. In words: Phototoxicity in guinea pig assessed as change in right ear weight 4.5 mg/kg, iv followed by 10 mW/cm2 light irradiation for 10 mins measured after 1 day of light irradiation (reference value: 40.4 +/- 2.4 mg). The format is organism-based. The conditions noted are these: in vivo.
Data set [18] relates to Cavia porcellus. Put plainly: Phototoxicity in guinea pig assessed as change in back skin weight 4.5 mg/kg, iv followed by 10 mW/cm2 light irradiation for 10 mins measured after 1day of light irradiation (reference value: 72.4 +/- 3.1 mg). As to conditions: in vivo, 24 h. In kind it is organism-based.
The test system of data set [19] is Cavia porcellus. In words: Phototoxicity in guinea pig assessed as change in auricles of left ear at 4.5 mg/kg, iv in presence of 10 mW/cm2 light irradiation for 10 mins measured after 1day of light irradiation by H and E staining based microscopic analysis. In kind it is organism-based. As to conditions: in vivo.
Data set [20] in a line: Induction of ROS generation in DMF solution assessed as ROS quantum yield at 2 uM followed by irradiation measured every 10 secs by spectrophotometric analysis. In kind it is functional.
In data set [21] the test system is A549. Put plainly: Cytotoxicity against human A549 cells assessed as apoptotic lesions in absence of light by fluorescence microscopic method. In kind it is cell-based.
The subject of data set [22] is A549. In words: Photodynamic antitumor activity against human A549 cells xenografted in BALB/c nude mouse at 0.15 mg/kg, iv followed by laser light irradiation at 120 J/cm2 measured after 14 days. In kind it is functional, organism-based. Put shortly:
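Male BALB/c nude mice (5–6 weeks, 14–16 g) given 2×10^6 A549 cells s.c. in 0.2 mL PBS; at 6–7 mm tumors randomized into ten groups; drug via tail vein, 650 nm diode laser 120 J/cm2 at 180 mW/cm2 24 h later; caliper volume a×b²/2, followed 14 days.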

The pIC50 is the IC50 on a negative log10 scale, so that one unit is a factor of ten.

Molecules are shown by their SMILES. pIC50: −log10 of the molar value. Calls of active or inactive are those of the source. No cut-off for these calls is given here.

For the molecule `CCCCOC(C)c1c(C)c2cc3nc(c4c5[nH]c(cc6nc(cc1[nH]2)C(C)=C6CC)c(C)c5C(=O)C4)[C@@H](CCC(=O)NCC(=O)CCC(=O)O)[C@@H]3C` (some centres undefined), the Activity result in the data set on Mus musculus [1] is “Non-Toxic”; in the data set with Mus musculus [2] it was 13.1 mg; with A549 [6], 30.69%; with A549 [7], 83.88%; in the data set on A549 [8], 10.92%; in the data set on A549 [10] it was 2.3%. Further, the Activity result in the data set on Mus musculus [16] is “Non-Toxic”; in the data set with Cavia porcellus [17], 43.6 mg; in the data set on Cavia porcellus [18], 75.2 mg; with Cavia porcellus [19], “Non-Toxic”; with A549 [21], “Non-Toxic”. Besides, the outcome in the data set with A549 [3], in the data set on A549 [11], in the data set on A549 [12] and in the data set on A549 [22] was Active. Also, the CC50 at 24 h in data set [4] was 2.01 µM. In the data set on A549 [5], the pIC50 was 6.64. Further, the viability at 4 h in [9] stood at 89.8%. Further, the Drug uptake result in data set [13] is listed as “Active”; in data set [14], “Not Active”; in data set [15], “Active”. Moreover, in [20], the Ratio stood at 1.56.

For `CCC1=C(C)c2cc3[nH]c(cc4nc(c5c6[nH]c(cc1n2)c(C)c6C(=O)C5)[C@@H](CCC(=O)NCC(=O)CCC(=O)O)[C@@H]4C)c(C)c3C(C)OCCO` (some centres undefined), the Activity result is listed as “Non-Toxic” with Mus musculus [1]; 13.2 mg in the data set with Mus musculus [2]; 34.15% in the data set with A549 [6]; 67.73% in the data set on A549 [7]; 0.7% in the data set on A549 [8]; 2.75% in the data set on A549 [10]. Moreover, the Activity result with Mus musculus [16] is “Non-Toxic”; with Cavia porcellus [17], 41.9 mg; in the data set on Cavia porcellus [18] it was 74.3 mg; with Cavia porcellus [19], “Non-Toxic”; in the data set on A549 [21], “Non-Toxic”. In addition, the outcome in the data set on A549 [3], with A549 [11], in the data set on A549 [12] and with A549 [22] was Active. Also, the CC50 at 24 h in [4] is 8.88 µM. The negative-log IC50 (pIC50) in the data set with A549 [5] was 6.00. The viability at 4 h in [9] came to 87.8%. For the same molecule, the Drug uptake entry is recorded as “Active” in [13], “Not Active” in data set [14] and “Active” in data set [15]. The Ratio in data set [20] was found to be 1.35.
